In ChEMBL document CHEMBL3421610, “Antimalarial activity of 4-amidinoquinoline and 10-amidinobenzonaphthyridine derivatives” (J Med Chem, 2015):
Values after ≈ are worked out from the molar mass of the structure shown. Active and inactive are the calls of the source. No cut-off for these calls is given here.

Experiments:
[1] = target: hERG (KCNH2) (Homo sapiens, UniProt Q12809); test: Inhibition of human ERG expressed in CHL cells assessed as tail current at 10 uM after 7 mins by patch clamp assay relative to control; format: cell-based; settings: CHL cells expressing human ERG
Chain of hERG (KCNH2) (Q12809 whole entry): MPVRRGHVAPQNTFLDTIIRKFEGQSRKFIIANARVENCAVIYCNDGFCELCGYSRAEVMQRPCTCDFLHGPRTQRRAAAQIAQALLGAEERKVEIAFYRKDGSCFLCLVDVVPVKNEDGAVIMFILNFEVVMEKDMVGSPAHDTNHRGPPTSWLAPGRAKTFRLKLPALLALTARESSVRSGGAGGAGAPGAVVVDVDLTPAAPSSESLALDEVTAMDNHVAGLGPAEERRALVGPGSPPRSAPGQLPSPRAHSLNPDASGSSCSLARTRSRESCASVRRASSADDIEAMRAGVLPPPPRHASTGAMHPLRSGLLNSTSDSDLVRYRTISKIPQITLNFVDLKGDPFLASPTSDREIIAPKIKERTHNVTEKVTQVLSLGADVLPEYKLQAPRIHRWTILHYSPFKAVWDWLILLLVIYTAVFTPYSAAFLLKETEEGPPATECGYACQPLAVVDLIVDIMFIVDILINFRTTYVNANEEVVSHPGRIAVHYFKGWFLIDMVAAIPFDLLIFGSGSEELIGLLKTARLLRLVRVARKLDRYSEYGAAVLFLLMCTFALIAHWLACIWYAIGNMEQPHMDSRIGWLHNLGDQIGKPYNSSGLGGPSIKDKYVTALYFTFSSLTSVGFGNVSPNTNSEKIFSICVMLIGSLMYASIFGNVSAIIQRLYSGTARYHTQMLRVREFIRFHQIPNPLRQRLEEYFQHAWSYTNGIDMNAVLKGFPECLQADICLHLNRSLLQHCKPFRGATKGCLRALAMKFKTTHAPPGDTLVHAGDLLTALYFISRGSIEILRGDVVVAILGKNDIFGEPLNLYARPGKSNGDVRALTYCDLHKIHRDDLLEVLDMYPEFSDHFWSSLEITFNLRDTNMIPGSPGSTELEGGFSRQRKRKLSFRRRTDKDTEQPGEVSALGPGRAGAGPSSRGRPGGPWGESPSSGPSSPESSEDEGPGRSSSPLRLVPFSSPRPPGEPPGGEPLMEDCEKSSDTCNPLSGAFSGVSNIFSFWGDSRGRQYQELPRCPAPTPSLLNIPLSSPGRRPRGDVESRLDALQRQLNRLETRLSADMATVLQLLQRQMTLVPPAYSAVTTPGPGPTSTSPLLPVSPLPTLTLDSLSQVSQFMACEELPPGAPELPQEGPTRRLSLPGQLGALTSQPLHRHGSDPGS

[2] = system: Plasmodium falciparum; test: Antimalarial activity against chloroquine-resistant Plasmodium falciparum W2 assessed as growth inhibition after 18 hrs by [3H]-hypoxanthine uptake assay; format: functional, organism-based
In short: (§1)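 P. falciparum clones D6, W2 and TM91C235; modified semiautomated microdilution. Compounds in DMSO, diluted in RPMI 1640 with 10% human plasma, tested over (1.56-100) x 10^-9 M; final DMSO 0.25-0.5%. Inoculum 0.5% parasitemia, 1% hematocrit. 24 h incubation, then [3H]-hypoxanthine added, further 18 h. Harvested and read by scintillation counting; IC50 by nonlinear regression.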

[3] = system: HepG2; test: Cytotoxicity against human HepG2 cells after 48 hrs by MTT assay; format: cell-based; settings: HepG2, 48 h
In short: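 HepG2 cells in supplemented MEM, plated at 9570 cells/well in 384-well format and incubated overnight at 37 °C, 5% CO2. Twelve duplicate 1.6-fold dilutions, 57–10,000 ng/ml, incubated 48 h. MTT added for 1 h at room temperature in the dark, formazan dissolved in acidified isopropanol, absorbance read. IC50 by sigmoidal variable-slope nonlinear regression; tryptanthrin control.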

[4] = Half life in human liver microsomes at 1 uM by LC/MS analysis; format: ADME
In short: (§2)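 Compound at 1 µM final, diluted from […], with 0.5 mg/mL pooled human or mouse liver microsomes, NADP, MgCl2 and 0.1 M PBS pH 7.4. Reaction started with 1 U/mL G6PD and shaken at 37 °C. Aliquots quenched in cold acetonitrile at 0, 10, 20, 30 and 60 min and quantified by LC/MS. Half-life from log plot of total ion chromatogram area remaining.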

[5] = Half life in mouse liver microsomes at 1 uM by LC/MS analysis; format: ADME; in short: as §2
[6] = system: Plasmodium falciparum; test: Antimalarial activity against chloroquine-resistant Plasmodium falciparum C235 assessed as growth inhibition after 18 hrs by [3H]-hypoxanthine uptake assay; format: functional, organism-based; in short: as §1
[7] = system: Plasmodium falciparum; test: Antimalarial activity against chloroquine-sensitive Plasmodium falciparum D6 assessed as growth inhibition after 18 hrs by [3H]-hypoxanthine uptake assay; format: functional, organism-based; in short: as §1
[8] = system: Plasmodium berghei; test: Antimalarial activity against erythrocytic stage of chloroquine resistant Plasmodium berghei ANKA infected in mouse assessed as cure rate at 160 mg/kg, po qd administered on day 3, 4 and 5 post infection measured 3 times per week for 30 days, starting from day 3 by Thompson test; format: functional, organism-based; parameters: dose 160 mg/kg
In short: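 Male mice of 16-20 g inoculated intraperitoneally with 5 x 10^6 erythrocytes infected with CQ-resistant P. berghei ANKA. Drug given orally as a suspension once daily on days 3, 4 and 5 post-infection, five mice per dose. Blood films from day 3, three times weekly for 30 days. Cure means parasite-negative on day 30 or surviving 30 days. Mice losing >20% body weight sacrificed.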

[9] = system: Mus musculus; test: Toxicity in mouse infected with erythrocytic stage of chloroquine resistant Plasmodium berghei ANKA up to 160 mg/kg, po qd administered on day 3, 4 and 5 post infection measured over 30 days; format: organism-based, Erythrocyte; parameters: dose 160 mg/kg, route oral; settings: in vivo, 720 h
In short: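 Male mice of 16-20 g infected intraperitoneally with CQ-resistant P. berghei ANKA (5 x 10^6 infected erythrocytes). Oral dosing once daily on days 3-5, five mice per group. Animals followed for 30 days by blood films; mice losing >20% body weight sacrificed.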

| Structure (SMILES) | inhibition at 7 min, 10 µM [1] [%] | IC50 [2] [nM] | IC50 [3] [µg/mL] | half-life at 1 µM [4] [min] | half-life at 1 µM [5] [min] | IC50 [6] [nM] | IC50 [7] [nM] | Activity [8] | Activity [9] |
| --- | --- | --- | --- | --- | --- | --- | --- | --- | --- |
| CCN(CC)CCCN(CCCN(CC)CC)/C(C)=N\c1ccnc2cc(Cl)ccc12 | 16.2 | 121 | 3 (≈ 6.73 µM) | > 60 | > 60 | 33.9 | 15 | – | – |
| O=C1c2ccccc2-n2c1nc1ccccc1c2=O [TRYPTANTHRIN] | – | – | 0.305 (≈ 1.23 µM) | – | – | – | – | – | – |
| CCN(CC)CCC/N=C(/Nc1c2ccc(Cl)cc2nc2ccc(OC)nc12)C(C)C | 86.5 | 8.8 | 2.06 (≈ 4.67 µM) | 20 | 22 | 3.8 | 2 | – | – |
| CCN(CC)CCCC(C)Nc1ccnc2cc(Cl)ccc12 (stereo not given) [CHLOROQUINE] | 71 | – | 12 (≈ 37.6 µM) | > 60 | > 60 | – | – | Active | – |
| CCN(CC)CCC/N=C(/Nc1c2ccc(Cl)cc2nc2ccc(OC)nc12)c1cccnc1 | 63 | 20.6 | 8.6 (≈ 18 µM) | 32 | 29 | 8.2 | 7.2 | – | – |
| C/C(=N/c1ccnc2cc(Cl)ccc12)NCCc1ccncc1 | – | 617 | 11.3 (≈ 34.7 µM) | 47 | 13 | 719 | 920 | – | – |
| OC(c1cc(C(F)(F)F)nc2c(C(F)(F)F)cccc12)C1CCCCN1 (stereo not given) [MEFLOQUINE] | 95 | – | – | – | – | – | – | – | – |
| CCN(CC)CCCCN/C(=N\c1ccnc2cc(Cl)ccc12)C(C)C | 54.6 | 254 | 5.01 (≈ 13.4 µM) | 55 | 42 | 125 | 61 | Active | Non-toxic |
| Clc1ccc2c(N(CCCN3CCCCC3)/C(=N/CCCN3CCCCC3)c3ccccc3)ccnc2c1 | 21.7 | 16 | 2.45 (≈ 4.6 µM) | 31 | > 60 | 6.95 | 1.9 | – | – |
| COc1ccc2nc3cc(Cl)ccc3c(N/C(=N/CCCN(C)C)C(C)C)c2n1 | 72.1 | 9.7 | 3.56 (≈ 8.6 µM) | 33 | 46 | 4.3 | 2.2 | – | – |
| CCN(CC)CCN/C(C)=N\c1ccnc2cc(Cl)ccc12 | – | 296 | 1.32 (≈ 4.15 µM) | 26 | 18 | 182 | 189 | – | – |
| COc1ccc2nc3cc(Cl)ccc3c(N(CCCN(C)C)/C(C)=N/CCCN(C)C)c2n1 | 18.3 | 80.8 | 1.7 (≈ 3.6 µM) | > 60 | > 60 | 51 | 11.7 | – | – |
| CCCCN(CCCC)CCC(O)c1cc2c(Cl)cc(Cl)cc2c2cc(C(F)(F)F)ccc12 (stereo not given) [HALOFANTRINE] | 100 | – | – | – | – | – | – | – | – |
| C/C(=N/c1ccnc2cc(Cl)ccc12)NCCCN1CCOCC1 | – | 295 | > 30.3 | 25 | 22 | 578 | 327 | – | – |
| CN(C)CCC/N=C(\c1ccccc1)N(CCCN(C)C)c1ccnc2cc(Cl)ccc12 | 16.4 | 121 | 5.77 (≈ 12.8 µM) | > 60 | > 60 | 45.4 | 7.1 | – | – |
| CC(C)/C(=N/c1ccnc2cc(Cl)ccc12)NCCCN1CCCCC1 | 74.5 | 91 | > 24.2 | 29 | 43 | 56 | 34 | Active | Non-toxic |
| C/C(=N/c1ccnc2cc(Cl)ccc12)NCCC1CCN(c2ccncc2)CC1 | – | 193 | 6.73 (≈ 16.5 µM) | > 60 | > 60 | 64 | 36.4 | – | – |
| CCN(CC)CCCCCN/C(C)=N\c1ccnc2cc(Cl)ccc12 | – | 455 | 12.5 (≈ 34.5 µM) | 56 | > 60 | 175 | 125 | – | – |
| CCN(CC)CCCN(CCCN(CC)CC)/C(=N\c1c2ccc(Cl)cc2nc2ccc(OC)nc12)C(C)C | 32.5 | 6.1 | 0.668 (≈ 1.2 µM) | > 60 | > 60 | 3.2 | 1.1 | – | – |
| CCN(CC)CCC/N=C(\c1ccccc1)N(CCCN(CC)CC)c1ccnc2cc(Cl)ccc12 | 21.9 | 76.8 | 4.09 (≈ 8.05 µM) | > 60 | > 60 | 33.7 | 6.1 | – | – |
| COc1ccc2nc3cc(Cl)ccc3c(N/C(=N/CCCN3CCCCC3)C(C)C)c2n1 | 69.6 | 3.96 | 2.01 (≈ 4.42 µM) | 9 | 8 | 1.94 | 1.1 | – | – |
| CCN(CC)CCC/N=C(/N=c1\ccn(CCCN(CC)CC)c2cc(Cl)ccc12)c1cccnc1 | – | 3920 | 14.1 (≈ 27.7 µM) | > 60 | > 60 | 2660 | 2500 | – | – |
| CCN(CC)CCC/N=C(/Nc1c2ccc(Cl)cc2nc2ccc(OC)nc12)c1ccccc1 | – | 5.6 | 3.7 (≈ 7.77 µM) | 16 | 26 | 2.8 | 1.7 | – | – |
| CCN(CC)CCC/N=C(\c1cccnc1)N(CCCN(CC)CC)c1ccnc2cc(Cl)ccc12 | – | 383 | 2.94 (≈ 5.78 µM) | > 60 | > 60 | 290 | 34.8 | – | – |
| CC(C)/C(=N/c1ccnc2cc(Cl)ccc12)NC1CCN(Cc2ccccc2)CC1 | 51.8 | 58.7 | 5.15 (≈ 12.2 µM) | 25 | 30 | 30.9 | 15 | – | – |
| CCN(CC)CCCN/C(=N\c1ccnc2cc(Cl)ccc12)c1cccnc1 | 101 | 203 | 7.87 (≈ 19.9 µM) | 36 | > 60 | 79.5 | 38.9 | – | – |
| CCN(CC)CCCN/C(C)=N\c1ccnc2cc(Cl)ccc12 | – | 226 | > 10 | > 60 | > 60 | 133 | 138 | – | – |
| C/C(=N/c1ccnc2cc(Cl)ccc12)NC1CCN(C)CC1 | – | 275 | > 30.3 | > 60 | > 60 | 89 | 76 | – | – |
| Clc1ccc2c(/N=C(\NCCCN3CCCCC3)c3ccccc3)ccnc2c1 | 93 | 15.7 | 5.12 (≈ 12.6 µM) | 12 | 18 | 5.7 | 5.2 | – | – |
| CCN(CC)CCN/C(=N\c1ccnc2cc(Cl)ccc12)C(C)C | – | 97 | 12.7 (≈ 36.6 µM) | > 60 | 12 | 52 | 54 | Active | Toxic |
